Test results: ChEMBL document CHEMBL5705899 (Biochem J, 2014)
Activity calls are given as the source filed them. No cut-off for these calls is given here.

Assays:
[1] = target: Mitogen-activated protein kinase kinase kinase 8 (Homo sapiens) (UniProt P41279); assay: Inhibition of human COT at 1 uM using RBER-CHKtide as substrate in presence of 33P-ATP by ProQinase assay
[2] = target: Serine/threonine-protein kinase 33 (Homo sapiens) (UniProt Q9BYT3); assay: Inhibition of recombinant human N-terminal GST-tagged STK33 (1 to 514 residues) expressed in baculovirus infected Sf21 cells assessed as remaining activity at 1 uM using AALVRQMSVAFFFKKKKK as substrate incubated for 30 mins in presence of [gamma-33P]ATP by filter binding method relative to control
[3] = target: Casein kinase 2 (Homo sapiens) (UniProt P67870+P68400+P19784+Q8NEV1); assay: Inhibition of CK2 (unknown origin) assessed as remaining activity at 1 uM relative to control; format: protein assay
Summary of the method: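 Dundee panel of 140 protein kinases, tested at a single 1 μM concentration. Each assay was run in triplicate. Remaining activity is expressed relative to a control reaction without inhibitor, as mean ± S.D. Conditions for each kinase were those of the screening centre.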

[4] = target: Calcium/calmodulin-dependent protein kinase type 1 (Homo sapiens) (UniProt Q14012); assay: Inhibition of recombinant human N-terminal GST-tagged CAMK1alpha (2 to 369 residues) expressed in Escherichia coli assessed as remaining activity at 1 uM using YLRRRLSDSNF as substrate incubated for 30 mins in presence of [gamma-33P]ATP by filter binding method relative to control
[5] = target: Phosphatidylinositol 4-kinase beta (Homo sapiens, UniProt Q9UBF8); assay: Inhibition of PI4Kbeta (unknown origin) using D-myo-PtdIns as substrate incubated for 45 mins by ADP-Glo assay
Summary of the method: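 PI4Kα: 1 nM enzyme, 72 μM ATP, 25 μM PtdIns. PI4Kβ: 2 nM enzyme, 220 μM ATP, 50 μM PtdIns. Reactions ran 45 min at ambient temperature; ADP-Glo reagent was added for 40 min, then detection reagent for 30 min, then luminescence was read.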

[6] = target: Mitogen-activated protein kinase kinase kinase 2 (Homo sapiens) (UniProt Q9Y2U5); assay: Inhibition of human MEKK2 at 1 uM using casein as substrate in presence of 33P-ATP by ProQinase assay
[7] = target: Serine/threonine-protein kinase BRSK1 (Homo sapiens) (UniProt Q8TDC3); assay: Inhibition of human BRSK1 at 1 uM using RBER-CHKtide as substrate in presence of 33P-ATP by ProQinase assay
[8] = target: Mitogen-activated protein kinase kinase kinase kinase 2 (Homo sapiens) (UniProt Q12851); assay: Inhibition of human MAP4K2 at 1 uM using 3xChocktide-PKC as substrate in presence of 33P-ATP by ProQinase assay
[9] = target: cGMP-dependent protein kinase 1 (Homo sapiens) (UniProt Q13976); assay: Inhibition of human PRKG1 at 1 uM using 3xChocktide-PKC as substrate in presence of 33P-ATP by ProQinase assay
[10] = target: G protein-coupled receptor kinase 4 (Homo sapiens) (UniProt P32298); assay: Inhibition of human GRK4 at 1 uM using casein as substrate in presence of 33P-ATP by ProQinase assay
[11] = target: Mitogen-activated protein kinase kinase kinase kinase 4 (Homo sapiens) (UniProt O95819); assay: Inhibition of human MAP4K4 at 1 uM using casein as substrate in presence of 33P-ATP by ProQinase assay
[12] = target: Casein kinase I isoform gamma-2 (Homo sapiens) (UniProt P78368); assay: Inhibition of recombinant human N-terminal GST-tagged CK1g2 (1 to 415 residues) expressed in Escherichia coli assessed as remaining activity at 1 uM using RRKDLHDDEEDEAMSITA as substrate incubated for 30 mins in presence of [gamma-33P]ATP by filter binding method relative to control
Chain of Casein kinase I isoform gamma-2 (Homo sapiens) (P78368 whole entry, looked up, the tested form may be a part, canonical isoform): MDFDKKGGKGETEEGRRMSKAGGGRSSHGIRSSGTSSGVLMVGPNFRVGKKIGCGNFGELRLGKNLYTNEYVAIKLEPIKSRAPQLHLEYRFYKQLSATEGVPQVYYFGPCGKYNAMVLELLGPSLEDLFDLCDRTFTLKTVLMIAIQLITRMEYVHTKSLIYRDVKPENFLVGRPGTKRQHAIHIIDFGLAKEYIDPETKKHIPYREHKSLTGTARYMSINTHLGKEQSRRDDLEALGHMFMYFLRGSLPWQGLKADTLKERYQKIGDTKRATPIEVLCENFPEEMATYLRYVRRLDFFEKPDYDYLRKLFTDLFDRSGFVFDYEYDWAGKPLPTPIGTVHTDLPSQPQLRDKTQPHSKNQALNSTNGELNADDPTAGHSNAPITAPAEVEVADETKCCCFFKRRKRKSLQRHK

[13] = target: Insulin receptor (Homo sapiens) (UniProt P06213); assay: Inhibition of human INSR at 1 uM using poly(Ala,Glu,Lys,Tyr) as substrate in presence of 33P-ATP by ProQinase assay
Chain of Insulin receptor (Homo sapiens) (P06213 28-758 limits assumed): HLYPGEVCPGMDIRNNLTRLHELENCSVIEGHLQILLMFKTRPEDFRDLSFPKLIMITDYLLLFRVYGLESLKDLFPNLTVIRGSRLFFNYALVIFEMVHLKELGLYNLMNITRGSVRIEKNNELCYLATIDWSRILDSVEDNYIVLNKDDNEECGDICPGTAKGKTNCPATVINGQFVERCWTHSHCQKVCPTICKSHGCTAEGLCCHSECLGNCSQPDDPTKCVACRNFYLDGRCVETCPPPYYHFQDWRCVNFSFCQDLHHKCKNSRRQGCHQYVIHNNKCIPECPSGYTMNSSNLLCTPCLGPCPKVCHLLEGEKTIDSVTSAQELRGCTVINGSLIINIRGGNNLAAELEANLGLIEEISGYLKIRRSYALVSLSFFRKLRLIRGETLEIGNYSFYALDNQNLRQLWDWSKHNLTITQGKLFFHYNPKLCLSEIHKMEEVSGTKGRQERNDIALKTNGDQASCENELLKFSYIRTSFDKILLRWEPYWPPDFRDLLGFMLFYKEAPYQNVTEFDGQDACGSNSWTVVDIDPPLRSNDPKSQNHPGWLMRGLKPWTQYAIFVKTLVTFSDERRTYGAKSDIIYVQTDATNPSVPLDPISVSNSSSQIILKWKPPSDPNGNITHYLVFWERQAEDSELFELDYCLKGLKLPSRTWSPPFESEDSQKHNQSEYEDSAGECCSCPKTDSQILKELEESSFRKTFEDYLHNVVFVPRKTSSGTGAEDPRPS
Chain of Insulin receptor (Homo sapiens) (P06213 763-1382 limits assumed): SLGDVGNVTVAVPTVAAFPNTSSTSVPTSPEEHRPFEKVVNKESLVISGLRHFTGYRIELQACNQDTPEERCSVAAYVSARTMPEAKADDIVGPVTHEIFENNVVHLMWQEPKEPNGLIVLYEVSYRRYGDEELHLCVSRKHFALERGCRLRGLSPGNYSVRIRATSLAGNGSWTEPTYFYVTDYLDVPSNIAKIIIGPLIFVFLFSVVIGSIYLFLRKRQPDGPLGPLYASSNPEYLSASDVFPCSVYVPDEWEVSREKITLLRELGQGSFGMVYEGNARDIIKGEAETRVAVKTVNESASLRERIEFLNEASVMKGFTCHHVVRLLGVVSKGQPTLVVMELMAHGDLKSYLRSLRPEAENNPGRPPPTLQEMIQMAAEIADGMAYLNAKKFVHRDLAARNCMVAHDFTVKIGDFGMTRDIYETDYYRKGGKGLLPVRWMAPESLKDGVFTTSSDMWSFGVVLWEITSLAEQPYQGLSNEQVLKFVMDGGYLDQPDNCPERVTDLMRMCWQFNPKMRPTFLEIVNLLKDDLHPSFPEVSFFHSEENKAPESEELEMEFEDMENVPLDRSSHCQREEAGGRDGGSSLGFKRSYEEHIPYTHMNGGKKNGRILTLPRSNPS

[14] = target: Phosphatidylinositol 4,5-bisphosphate 3-kinase catalytic subunit gamma isoform (Homo sapiens, UniProt P48736); assay: Inhibition of PI3Kgamma (unknown origin) using PtdIns(4,5)P2 as substrate preincubated for 20 mins followed by substrate addition and measured after 80 mins by Kinase-Glo assay
Chain of Phosphatidylinositol 4,5-bisphosphate 3-kinase catalytic subunit gamma isoform (P48736 whole entry, canonical isoform): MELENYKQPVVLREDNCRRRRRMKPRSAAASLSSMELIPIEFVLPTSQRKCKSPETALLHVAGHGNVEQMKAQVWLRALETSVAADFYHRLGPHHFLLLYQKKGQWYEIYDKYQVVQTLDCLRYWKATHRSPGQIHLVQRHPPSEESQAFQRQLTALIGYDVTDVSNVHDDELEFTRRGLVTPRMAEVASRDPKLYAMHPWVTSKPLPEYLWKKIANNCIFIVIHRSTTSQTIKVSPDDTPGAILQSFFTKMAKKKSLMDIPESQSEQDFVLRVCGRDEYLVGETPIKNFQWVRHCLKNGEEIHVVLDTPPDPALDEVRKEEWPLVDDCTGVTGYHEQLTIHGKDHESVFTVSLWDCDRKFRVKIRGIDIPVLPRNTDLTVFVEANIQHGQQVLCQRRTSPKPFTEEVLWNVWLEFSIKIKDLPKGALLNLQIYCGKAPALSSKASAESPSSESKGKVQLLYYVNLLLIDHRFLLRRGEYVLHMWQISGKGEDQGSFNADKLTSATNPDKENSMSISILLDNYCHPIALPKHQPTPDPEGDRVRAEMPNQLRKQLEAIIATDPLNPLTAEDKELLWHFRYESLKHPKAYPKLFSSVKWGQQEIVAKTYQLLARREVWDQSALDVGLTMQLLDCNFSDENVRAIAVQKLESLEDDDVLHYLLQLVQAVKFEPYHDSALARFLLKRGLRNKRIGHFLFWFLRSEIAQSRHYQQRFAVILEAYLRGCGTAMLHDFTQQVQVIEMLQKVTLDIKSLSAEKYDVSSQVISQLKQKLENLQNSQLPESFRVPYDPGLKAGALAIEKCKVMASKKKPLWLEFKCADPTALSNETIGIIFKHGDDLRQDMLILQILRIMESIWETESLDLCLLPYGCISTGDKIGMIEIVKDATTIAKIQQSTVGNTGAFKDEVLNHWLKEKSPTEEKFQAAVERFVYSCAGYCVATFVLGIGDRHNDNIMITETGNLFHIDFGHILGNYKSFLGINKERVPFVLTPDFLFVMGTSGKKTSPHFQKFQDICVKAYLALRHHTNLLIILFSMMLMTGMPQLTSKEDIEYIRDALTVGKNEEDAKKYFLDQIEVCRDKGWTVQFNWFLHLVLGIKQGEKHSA

[15] = target: Ephrin type-B receptor 1 (Homo sapiens) (UniProt P54762); assay: Inhibition of human EPHB1 at 1 uM using polyEY as substrate in presence of 33P-ATP by ProQinase assay
[16] = target: Mitogen-activated protein kinase 8 (Homo sapiens) (UniProt P45983); assay: Inhibition of human JNK1 at 1 uM using ATF2 as substrate in presence of 33P-ATP by ProQinase assay
Chain of Mitogen-activated protein kinase 8 (Homo sapiens) (P45983 whole entry): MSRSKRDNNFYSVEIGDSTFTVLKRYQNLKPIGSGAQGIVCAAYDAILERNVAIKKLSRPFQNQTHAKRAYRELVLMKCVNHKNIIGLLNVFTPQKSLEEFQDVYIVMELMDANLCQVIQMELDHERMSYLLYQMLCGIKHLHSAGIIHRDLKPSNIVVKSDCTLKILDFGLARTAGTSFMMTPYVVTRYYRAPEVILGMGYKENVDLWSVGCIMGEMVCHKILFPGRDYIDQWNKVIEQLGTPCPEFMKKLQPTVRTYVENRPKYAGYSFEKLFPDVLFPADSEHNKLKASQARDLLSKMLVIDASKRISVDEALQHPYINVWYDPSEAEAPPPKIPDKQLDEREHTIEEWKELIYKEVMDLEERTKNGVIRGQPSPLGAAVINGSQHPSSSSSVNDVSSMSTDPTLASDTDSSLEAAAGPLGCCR

[17] = target: Testis-specific serine/threonine-protein kinase 1 (Homo sapiens) (UniProt Q9BXA7); assay: Inhibition of human TSSK1 at 1 uM using RBER-CHKtide as substrate in presence of 33P-ATP by ProQinase assay
[18] = target: Serine/threonine-protein kinase 3 (Homo sapiens) (UniProt Q13188); assay: Inhibition of human MST2 at 1 uM using RB-CTF as substrate in presence of 33P-ATP by ProQinase assay
[19] = target: Proto-oncogene tyrosine-protein kinase receptor Ret (Homo sapiens) (UniProt P07949); assay: Inhibition of human RET at 1 uM using polyEY as substrate in presence of 33P-ATP by ProQinase assay
Chain of Proto-oncogene tyrosine-protein kinase receptor Ret (Homo sapiens) (P07949 whole entry, the tested form may be a part): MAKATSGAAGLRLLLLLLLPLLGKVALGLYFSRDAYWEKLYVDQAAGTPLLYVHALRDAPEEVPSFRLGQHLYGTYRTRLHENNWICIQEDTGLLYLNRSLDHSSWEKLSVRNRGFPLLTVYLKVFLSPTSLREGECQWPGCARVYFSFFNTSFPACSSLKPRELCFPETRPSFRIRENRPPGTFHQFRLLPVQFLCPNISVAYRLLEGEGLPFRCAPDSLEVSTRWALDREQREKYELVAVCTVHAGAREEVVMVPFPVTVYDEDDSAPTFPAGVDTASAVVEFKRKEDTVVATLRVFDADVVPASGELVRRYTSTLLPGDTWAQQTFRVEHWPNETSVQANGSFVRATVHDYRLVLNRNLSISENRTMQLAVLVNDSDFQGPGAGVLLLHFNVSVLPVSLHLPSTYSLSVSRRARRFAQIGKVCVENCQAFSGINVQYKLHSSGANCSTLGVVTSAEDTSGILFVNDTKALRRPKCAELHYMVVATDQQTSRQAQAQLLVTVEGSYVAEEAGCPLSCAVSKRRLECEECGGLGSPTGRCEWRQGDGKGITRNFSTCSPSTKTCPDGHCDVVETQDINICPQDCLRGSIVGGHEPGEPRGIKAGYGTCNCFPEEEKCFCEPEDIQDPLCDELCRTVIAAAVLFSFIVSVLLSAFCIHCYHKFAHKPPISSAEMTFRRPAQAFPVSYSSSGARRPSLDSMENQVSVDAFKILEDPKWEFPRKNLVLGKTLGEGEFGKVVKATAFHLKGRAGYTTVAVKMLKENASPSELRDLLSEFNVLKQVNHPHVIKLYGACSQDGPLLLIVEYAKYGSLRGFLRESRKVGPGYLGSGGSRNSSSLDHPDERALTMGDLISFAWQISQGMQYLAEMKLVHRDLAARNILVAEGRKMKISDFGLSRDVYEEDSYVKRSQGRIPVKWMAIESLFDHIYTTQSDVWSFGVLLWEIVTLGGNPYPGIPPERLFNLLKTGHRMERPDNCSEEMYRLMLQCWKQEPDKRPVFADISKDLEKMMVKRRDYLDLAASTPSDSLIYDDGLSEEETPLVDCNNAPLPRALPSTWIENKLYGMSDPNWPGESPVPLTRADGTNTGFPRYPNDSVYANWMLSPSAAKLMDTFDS

[20] = target: Serine/threonine-protein kinase WNK1 (Homo sapiens) (UniProt Q9H4A3); assay: Inhibition of recombinant human WNK1 (1 to 661 residues) expressed in baculovirus infected Sf21 cells assessed as remaining activity at 1 uM using YLRRRLSDSNF as substrate incubated for 30 mins in presence of [gamma-33P]ATP by filter binding method relative to control
[21] = target: PAS domain-containing serine/threonine-protein kinase (Homo sapiens) (UniProt Q96RG2); assay: Inhibition of human PASK at 1 uM using RBER-CHKtide as substrate in presence of 33P-ATP by ProQinase assay
[22] = target: Macrophage colony-stimulating factor 1 receptor (Homo sapiens) (UniProt P07333); assay: Inhibition of human CSF1R at 1 uM using polyEY as substrate in presence of 33P-ATP by ProQinase assay
[23] = target: Homeodomain-interacting protein kinase 3 (Homo sapiens) (UniProt Q9H422); assay: Inhibition of human HIPK3 at 1 uM using RBER-CHKtide as substrate in presence of 33P-ATP by ProQinase assay
[24] = target: Serine/threonine-protein kinase MRCK alpha (Homo sapiens) (UniProt Q5VT25); assay: Inhibition of human CDC42BPA at 1 uM using RB-S6P as substrate in presence of 33P-ATP by ProQinase assay
[25] = target: Aurora kinase B (Homo sapiens) (UniProt Q96GD4); assay: Inhibition of human AuroraB at 1 uM using bio-4xCHKT as substrate in presence of 33P-ATP by ProQinase assay

Chain of Mitogen-activated protein kinase kinase kinase 8 (Homo sapiens) (P41279 whole entry, the tested form may be a part): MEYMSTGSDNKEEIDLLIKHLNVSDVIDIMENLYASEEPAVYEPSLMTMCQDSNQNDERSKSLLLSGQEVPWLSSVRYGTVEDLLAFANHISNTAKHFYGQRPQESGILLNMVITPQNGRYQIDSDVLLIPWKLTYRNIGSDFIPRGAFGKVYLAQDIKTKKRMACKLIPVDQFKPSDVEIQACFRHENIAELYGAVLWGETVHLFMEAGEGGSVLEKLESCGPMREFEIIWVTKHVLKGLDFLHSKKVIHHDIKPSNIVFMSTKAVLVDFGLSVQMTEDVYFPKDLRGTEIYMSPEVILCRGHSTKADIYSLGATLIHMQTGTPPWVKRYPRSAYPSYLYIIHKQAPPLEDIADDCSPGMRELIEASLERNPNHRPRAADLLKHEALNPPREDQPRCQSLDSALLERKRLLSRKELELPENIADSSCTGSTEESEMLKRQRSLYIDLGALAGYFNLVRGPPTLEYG

Q: Which results are given for `CC(C)(O)CNc1ncc(-c2ccnc(Nc3ccnc(Cl)c3)n2)c(CC2CC2)n1`?
A: inhibition [1]: inactive; Activity [2]: 124%; Activity [3]: 111%; Activity [4]: 116%; IC50 [5]: 1070 nM; inhibition [6]: inactive; inhibition [7]: inactive; inhibition [8]: inactive; inhibition [9]: inactive; inhibition [10]: inactive; inhibition [11]: inactive; Activity [12]: 122%; inhibition [13]: inactive; IC50 [14]: 2680 nM; inhibition [15]: inactive; inhibition [16]: inactive; inhibition [17]: inactive; inhibition [18]: inactive; inhibition [19]: inactive; Activity [20]: 116%; inhibition [21]: inactive; inhibition [22]: inactive; inhibition [23]: inactive; inhibition [24]: inactive; inhibition [25]: inactive
